# Compounds with a hit are over-represented: about 2.6% of the library has one in this group of screens.
# SIAE inh = human SIAE inhibitors, primary screen, biochemical, fluorescence polarization, FP-Rh probe, 1536-well HTS | hit rate 0.69% among 370,000 | Sialate O-acetylesterase (Homo sapiens), Q9HAT2 | SIAE FP-Rh probe binding | inhibition, % at 9.66 µM;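 active = inhibition above a cutoff: mean of compounds within the control limits plus 3 SD of those, cut at about 17% in these data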;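 also: 0% = plate median of compound wells and 100% = probe without SIAE protein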
# Target sequence (Q9HAT2 whole entry, looked up): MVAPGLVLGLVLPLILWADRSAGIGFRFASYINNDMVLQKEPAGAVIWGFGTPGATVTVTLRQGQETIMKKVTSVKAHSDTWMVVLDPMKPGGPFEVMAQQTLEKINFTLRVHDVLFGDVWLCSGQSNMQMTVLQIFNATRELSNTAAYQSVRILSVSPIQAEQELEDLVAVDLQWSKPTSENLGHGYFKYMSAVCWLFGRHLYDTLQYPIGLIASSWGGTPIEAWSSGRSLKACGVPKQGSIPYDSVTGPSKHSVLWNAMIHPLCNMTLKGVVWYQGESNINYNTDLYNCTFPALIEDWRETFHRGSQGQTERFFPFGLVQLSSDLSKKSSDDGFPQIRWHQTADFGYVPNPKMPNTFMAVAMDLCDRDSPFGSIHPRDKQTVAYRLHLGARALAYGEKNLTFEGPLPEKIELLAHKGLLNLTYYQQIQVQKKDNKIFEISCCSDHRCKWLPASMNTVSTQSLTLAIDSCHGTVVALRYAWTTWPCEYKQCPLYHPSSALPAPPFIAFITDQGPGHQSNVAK
# mABHD4 FP = ABHD4 inhibitors, primary screen, biochemical, fluorescence polarization, mouse; hit rate 0.54% among 370,000; (Lyso)-N-acylphosphatidylethanolamine lipase (Mus musculus), Q8VD66; inhibition, % at 8.92 µM; AID 720543, 2013; purified mABHD4, FP-Rh probe fluorescence polarization;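 active = inhibition exceeding the mean over every tested compound plus 3 SD, cut at about 30% in these data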;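 also: 0% = plate median of compound wells and 100% = S159A mutant with DMSO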
#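 Assay system: mouse ABHD4 enzyme, wild type / Also added: fluorescent activity-based probe FP-Rh / Doses: single nominal dose of 8.92 µM, 0.89% DMSO final / Timing: 45 min compound pre-incubation plus 60 min probe step, 25 °C / Signal: FP readout, ex 525 nm / em 598 nm / Control set: S159A mutant/DMSO as 100%, compound-well median as 0%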
# HTRA1 inhibitor = HTRA1 serine protease inhibitors, primary screen, biochemical, fluorescence polarization, HTS; inhibition, % at 5.96 µM; hit rate 0.5% among 340,000; recombinant HTRA1, FP-rhodamine activity-based probe; Q92743; in the data active = inhibition above about 36%;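 also: 0% = enzyme with DMSO and 100% = wells lacking enzyme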
# PRMT1 inh = PRMT1 methyltransferase inhibitors, primary screen, biochemical, fluorescence polarization | Protein arginine N-methyltransferase 1 (Homo sapiens), Q99873 | recombinant PRMT1, activity-based probe fluorescence polarization | inhibition, % at 2.79 µM | hit rate 1.3% among 370,000 | AID 652257, 2013;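 active = inhibition above about 21% made by adding two undisclosed values, limit read from the data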
# TCR-CD3 inh = inhibitors of human TCR-CD3 interaction, primary screen, biochemical, fluorescence, TAMRA-labeled TCR probe | hit rate 0.37% among 360,000 | AID 651800, 2012 | inhibition, % at 9.4 µM; in the data active = inhibition above about 19%;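 also: recombinant mutant TCR 2C K166C tagged with TAMRA read by polarization; 0% = receptor in buffer alone and 100% = receptor with positive control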
# PRMT1 confirm = PRMT1 methyltransferase inhibitors, confirmation, biochemical, fluorescence polarization, triplicate. shares compounds with PRMT1 inh. recombinant His-PRMT1, activity-based probe fluorescence polarization. hit rate 42% among 3,300. AID 687036, 2013. inhibition, % at 2.79 µM;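 active = mean inhibition across replicates above the hit cutoff derived for the earlier primary screen, cut at about 22% in these data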
# An asterisk follows results filed as active; x = not tested or not shown.
SMILES,SIAE inh,mABHD4 FP,HTRA1 inhibitor,PRMT1 inh,TCR-CD3 inh,PRMT1 confirm
O=C(CSC1=NCCS1)Nc1cccc2ccccc12,-6,-18,-10,21,1,x
O=C(Nc1nc(-c2ccco2)c(-c2ccco2)s1)C1CCC1,2,13,10,35*,-5,19
CC(C)CNc1cccc2c1S(=O)(=O)N[C@@H](Cc1ccccc1)CO2,-7,-15,x,-2,4,x
CN1/C(=C/C(=O)c2ccc(Cl)cc2)Sc2cc3c(cc21)OCO3,0,7,4,33*,5,3
O=C(CC1CCCC1)N1CCN(S(=O)(=O)c2ccccc2)CC1,1,2,0,1,9,x
COc1ccc(NC(=O)CN(C)C(=O)c2cc(-c3ccco3)nc3ccccc23)cc1,6,4,1,17,13,x
Cc1cc(-c2ccco2)n(-c2ccccc2)n1,-4,-10,-7,43*,-10,21*
O=C(COC(=O)c1cc(-c2ccc(Cl)s2)nc2ccccc12)NCc1ccco1,-28,-33,-57,30*,-4,3
Oc1c(C=Nc2cccnc2)sc2ccccc12,-14,-15,3,65*,-19,45*
COc1cccc(/C=N/n2c(-c3cccs3)n[nH]c2=S)c1,1,-5,-14,28*,0,20
COc1cc(/C=N/N2C(=O)CSC2=S)ccc1O,-23,-50,-55,16,-17,x
COc1cc(/C=N/NC(N)=O)ccc1OC(=O)c1cccs1,1,-1,7,1,-1,x
CCN1C[C@@H]2[C@@H]3C(=O)N(Cc4ccccc4)C(=O)[C@@H]3[C@](CC)(C(=O)OC)N2C1=NCc1ccccc1,10,15,-2,32*,8,6
Cc1cc(SCC(=O)NN)c2cc(Br)ccc2n1,7,15,3,64*,2,60*
CCOc1ccccc1NC(=O)C(c1ccccc1)N1CCN(CC(=O)N2CCCC2)CC1 (stereo unspecified),-10,-3,-2,-3,-1,x
O=C(Cn1c(=O)cnc2ccccc21)Nc1cccc(S(=O)(=O)N2CCOCC2)c1,4,5,-1,2,0,x
CC1CC(C)(C)OC(C[N+]2(C)CCCCC2)O1 (stereo unspecified),0,7,2,-4,9,x
COC(=O)c1ccc(Cn2ccc3ccc(-c4ccc5ccn(C(=O)c6ccccc6OC)c5c4)cc32)cc1,-3,-6,x,-3,x,x
On1ccccc1=S,7,4,-2,88*,-3,88*
Cc1cccc(NC(=O)c2cc(-c3ccco3)nc3ccccc23)n1,1,-10,-8,35*,-13,9
C/C=C\C=C\C(=O)N1CC2(CC(c3cccc(NC(=O)COc4ccc(Cl)cc4)c3)=NO2)C[C@H]1C(N)=O (stereo partly specified),-28,-44,-39,63*,0,22*
O=C1NCCCCC1NC1CC(=O)N(c2ccccc2)C1=O (stereo unspecified),-1,3,-2,34*,8,7
CCCOc1ccc(N2C(=O)CC(NCc3ccc(S(N)(=O)=O)cc3)C2=O)cc1 (stereo unspecified),10,-1,3,18,4,x
O=C(CCCN1C(=O)/C(=C/c2ccco2)SC1=S)Nc1cccc(C(=O)O)c1,-4,29,14,33*,6,14
COc1ccc(-c2cc(-c3ccco3)[nH]c(=O)c2C#N)cc1,1,13,10,6,6,x
CC(=O)Nc1cc2c(cc1[N+](=O)[O-])-c1ccccc1C2=NO,-11,2,-6,-2,1,x

# High-throughput results from PubChem BioAssay.
